Data: ChEMBL document CHEMBL3286353, “Optimization of small-molecule inhibitors of influenza virus polymerase: from thiophene-3-carboxamide to polyamido scaffolds” (J Med Chem, 2014)
Values after ≈ are worked out from the molar mass of the structure shown. Active and inactive are the calls of the source. No cut-off for these calls is given here.

Assays:
[1] = Inhibition of Influenza A virus GST-tagged PB1 (1 to 25) expressed in Escherichia coli binding to Influenza A virus 6His-tagged PA (239 to 716) expressed in Escherichia coli BL21(DE3) by ELISA
In short: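 Plates coated with 400 ng purified E. coli-expressed 6His-PA(239-716) for 3 h at 37 °C, then blocked with 2% BSA/PBS for 1 h at 37 °C. GST-PB1(1-25) (200 ng; GST alone as control) was added with compound at 10, 50, 100 or 200 μM and incubated overnight at room temperature. Detection used HRP anti-GST mAb (1:3000) and TMB at 450 nm, with DMSO set as 100%. IC50 is mean ± SD, ≥3 experiments in duplicate.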

[2] = Inhibition of Influenza A virus RdRP infected in human HEK293T cells after 24 hrs by dual luciferase reporter gene assay; format: cell-based; conditions: HEK-293T
In short: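 HEK 293T cells (10^5 per well) were transfected 24 h after seeding with PB1, PB2, PA and NP plasmids (100 ng each), a pol I firefly luciferase reporter (50 ng) and pRL-SV40 Renilla (50 ng), with compound or DMSO. Medium was replaced with compound-containing DMEM at 4 h. Dual luciferase was read at 24 h post-transfection, with DMSO set as 100%. EC50 is mean ± SD, ≥3 experiments in duplicate.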

Influenza A virus [3] = assay: Inhibition of Influenza A virus A/PR/8/34 infected in MDCK cells after 48 hrs by plaque reduction assay; format: functional, organism-based; conditions: A/PR/8/34, MDCK
In short: (§1)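 Confluent MDCK monolayers in 12-well plates were infected with about 40 PFU/well in DMEM with 1 µg/ml TPCK-trypsin and 0.14% BSA, with compound or DMSO, for 1 h at 37 °C. Overlay was serum-free medium with trypsin, BSA, 1.2% Avicel and compound. After 48 h, cells were fixed with 4% formaldehyde, stained with 0.1% toluidine blue and plaques counted, with DMSO set as 100%. EC50 is mean ± SD, ≥3 experiments in duplicate.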

[4] = Cytotoxicity against human HEK293T cells after 24 hrs by MTT assay; format: cell-based, HEK-293T
In short: (§2)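 MTT assay. HEK 293T or MDCK cells (2×10^4 per well) were cultured at 37 °C in DMEM with serially diluted compounds (250 to 1.9 μM), for 24 h (293T) or 48 h (MDCK). MTT (5 mg/ml stock) was then added for 4 h, cells were lysed and incubated 3 h more, and absorbance was read at 620 nm. CC50 is the concentration cutting viability 50%, mean ± SD of ≥3 independent experiments in duplicate.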

[5] = Cytotoxicity against MDCK cells after 48 hrs by MTT assay; format: cell-based, Canis lupus familiaris; conditions: dog; in short: as §2
Human betaherpesvirus 5 = assay: Inhibition of HCMV UL54 expressed in baculovirus interaction with UL44 expressed in baculovirus after 1 hr by ELISA
In short: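 Plates coated with […] purified baculovirus-expressed HCMV UL54, then blocked with 2% BSA/PBS for 1 h. Purified UL44 ([…]) carrying a C-terminal EEF tag was added with compound or DMSO (1% final) for 1 h at 37 °C. Detection used MAb YL1/2 (1 h, 37 °C), then HRP anti-rat antibody and TMB, read at 450 nm. Compounds were tested up to 200 μM.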

[6] = Inhibition of Influenza A virus (A/Solomon Islands/3/2006(H1N1)) infected in MDCK cells after 48 hrs by plaque reduction assay; format: functional, cell-based; in short: as §1
Influenza A virus [7] = assay: Inhibition of Influenza A virus A/Padova/30/11(H1N1) infected in MDCK cells after 48 hrs by plaque reduction assay; format: functional, organism-based; in short: as §1
[8] = Inhibition of Influenza A virus (A/Parma/24/2009(H1N1)) infected in MDCK cells after 48 hrs by plaque reduction assay; format: functional, cell-based; in short: as §1
Influenza A virus [9] = assay: Inhibition of Influenza A virus A/[…]/67/05(H3N2) infected in MDCK cells after 48 hrs by plaque reduction assay; format: functional, organism-based; in short: as §1
Influenza B virus [10] = assay: Inhibition of Influenza B virus (B/Lee/40) infected in MDCK cells after 48 hrs by plaque reduction assay; format: functional, organism-based; conditions: B/Lee/1940, MDCK; in short: as §1
Influenza B virus [11] = assay: Inhibition of Influenza B virus (B/Malaysia/2506/2004) infected in MDCK cells after 48 hrs by plaque reduction assay; format: functional, cell-based; conditions: B/Malaysia/2506/2004, MDCK; in short: as §1
[12] = Metabolic stability in human liver microsomes assessed as compound remaining after 30 mins by HPLC-MS/MS analysis; format: ADME; conditions: read-out: Stability
[13] = Solubility of the compound in D2O at 25 degC after 24 hrs by NMR analysis; format: physicochemical
[14] = Permeability of the compound by PAMPA; format: physicochemical
Liver microsome = assay: Metabolic stability in human liver microsomes after 30 mins by HPLC-MS/MS analysis; format: ADME; conditions: 0.5 h

Row | SMILES | IC50 [1] [µM] | EC50 [2] [µM] | EC50 (Influenza A virus [3]) [µM] | CC50 at 24 h [4] [µM] | CC50 at 48 h [5] [µM] | inhibition activity call (active/not active) (Human betaherpesvirus 5) | EC50 [6] [µM] | EC50 (Influenza A virus [7]) [µM] | EC50 [8] [µM] | EC50 (Influenza A virus [9]) [µM] | EC50 (Influenza B virus [10]) [µM] | EC50 (Influenza B virus [11]) [µM] | inhibition (Human betaherpesvirus 5) | IC50 [2] [µM] | remaining at 0.5 h [12] [%] | solubility at 24 h [13] [µg/mL] | permeability [14] | Stability (Liver microsome)
1 | Cc1ccc(-c2cc(C(F)(F)F)n3ncc(C(=O)Nc4sc5c(c4C(N)=O)CCCC5)c3n2)cc1 | 43 | 63 | 101 | > 250 | > 250 | – | – | – | – | – | – | – | – | – | – | – | – | –
2 | CCC(C)NC(=O)c1ccccc1NC(=O)c1ccc(C)c(S(=O)(=O)Nc2cc(C)ccc2C)c1 (stereo unspecified) | 30.5 | 45.9 | 18.7 | > 250 | > 250 | inactive | 17.5 | 22.6 | 25 | 15.9 | 21.8 | 29.6 | – | – | – | – | – | –
3 | NC(=O)c1c(NC(=O)c2cnn3c(C(F)(F)F)cc(-c4ccccc4)nc23)sc2c1CCCC2 | 120 | 70.5 | > 100 | > 250 | > 250 | – | – | – | – | – | – | – | – | – | – | – | – | –
4 | CCC(C)NC(=O)c1ccccc1NC(=O)c1ccc(C)c(S(=O)(=O)Nc2cccc(NC(=O)c3ccccc3)c2)c1 (stereo unspecified) | > 200 | > 100 | > 100 | > 250 | > 250 | – | – | – | – | – | – | – | – | – | – | – | – | –
5 | O=C(Nc1ccccc1Cl)c1ccc2c(c1)C1C3CCC(C3)C1C(c1ccccc1)N2 (stereo unspecified) | > 200 | > 100 | > 100 | > 250 | > 250 | – | – | – | – | – | – | – | – | – | – | – | – | –
6 | NC(=O)c1ncn([C@@H]2O[C@H](CO)[C@@H](O)[C@H]2O)n1 [RIBAVIRIN] | – | 24.9 | 15.6 | > 250 | > 250 | – | – | – | – | – | – | – | – | – | – | – | – | –
7 | NC(=O)c1c(NC(=O)c2cccnc2)sc2c1CCCC2 | > 200 | – | – | > 250 | 45.2 | – | – | – | – | – | – | – | – | – | – | – | – | –
8 | NC(=O)c1c(NC(=O)c2cnn3c(C(F)F)cc(-c4ccccc4)nc23)sc2c1CCC2 | – | 29.5 | 75.5 | > 250 | > 250 | – | > 100 | > 100 | 95.5 | > 100 | > 100 | > 100 | inactive | 31.4 | 37 | – | – | –
9 | CCC(C)NC(=O)c1ccccc1NC(=O)c1cccc(S(=O)(=O)Nc2ccccc2)c1 (stereo unspecified) | 9.2 | 17.2 | 30.5 | > 250 | > 250 | inactive | 22.5 | 37.6 | 43 | 23.5 | 25.5 | 26.3 | – | – | 50 | 1 (≈ 2.21 µM) | permeable | –
10 | NC(=O)c1c(NC(=O)c2nc3nc(-c4ccccc4)cc(C(F)(F)F)n3n2)sc2c1CCCC2 | 7.5 | 9.2 | 23.7 | > 250 | > 250 | inactive | 23.3 | 20.6 | 22.9 | 20 | 33.5 | 25.9 | – | – | – | 2.4 (≈ 4.93 µM) | permeable | Stable
11 | CCC(C)NC(=O)c1ccccc1NC(=O)c1cccc(S(=O)(=O)Nc2cc(C)ccc2C)c1 (stereo unspecified) | 84 | 25.7 | 35.2 | > 250 | > 250 | inactive | 16.5 | 16.7 | 22.1 | 10.8 | 15.5 | 19.8 | – | – | – | – | – | –
12 | Cc1ccc(C)c(NS(=O)(=O)c2cc(C(=O)Nc3ccccc3C(=O)Nc3ccccc3)ccc2C)c1 | 91.9 | > 100 | 24.7 | > 250 | 70.3 | – | – | – | – | – | – | – | – | – | – | – | – | –
13 | COC(=O)C1=C(N)N(c2cccc(Cl)c2C)C2=C(C(=O)CCC2)C1c1ccc2c(c1)OCO2 (stereo unspecified) | 30.4 | 18.5 | – | – | – | – | – | – | – | – | – | – | – | – | – | – | – | –
14 | NC(=O)c1c(NC(=O)c2cnn3c(C(F)F)cc(-c4ccccc4)nc23)sc2c1CCCC2 | 91.2 | 94.2 | 66 | > 250 | > 250 | – | – | – | – | – | – | – | – | – | – | – | – | –
15 | NC(=O)c1c(NC(=O)c2cnn3c(C(F)(F)F)cc(-c4ccccc4)nc23)sc2c1CCC2 | 44.8 | 27.5 | 57 | > 250 | > 250 | – | – | – | – | – | – | – | – | – | – | – | – | –
16 | O=C(Nc1cnn(C23CC4CC(CC(C4)C2)C3)c1)c1cnn2c1NC(c1ccccc1)CC2C(F)(F)F (stereo unspecified) | > 200 | – | – | 30.1 | 20.2 | – | – | – | – | – | – | – | – | – | – | – | – | –
17 | COc1ccc(-c2cc(C(F)(F)F)n3ncc(C(=O)Nc4sc5c(c4C(N)=O)CCCC5)c3n2)cc1 | 135 | – | – | 40.4 | 51.3 | – | – | – | – | – | – | – | – | – | – | – | – | –
18 | O=C(Nc1ccc2c(c1)CCC2)c1cnn2c(C(F)(F)F)cc(-c3cccs3)nc12 | 35.1 | – | – | 12.4 | 18.3 | – | – | – | – | – | – | – | – | – | – | – | – | –
19 | Cn1c(=O)cc2c3c(c(N4CCCCC4)ccc31)C(=O)c1ccccc1-2 | – | – | – | – | – | Active | – | – | – | – | – | – | – | – | – | – | – | –
20 | CCC(C)NC(=O)c1ccccc1NC(=O)c1cccc(S(=O)(=O)Nc2ccc(O)cc2)c1 (stereo unspecified) | > 200 | 82.6 | > 100 | > 250 | > 250 | – | – | – | – | – | – | – | – | – | – | – | – | –
